In ChEMBL document CHEMBL2434860, “Nitroreductase-activated nitric oxide (NO) prodrugs” (Bioorg Med Chem Lett, 2013):

Tests used:
[1] = Half life in aqueous buffer assessed as nitric oxide release at pH 7.4; format: physicochemical
DLD-1 [2] = assay: Antiproliferative activity against human DLD1 cells assessed as cell viability at 75 uM after 72 hrs by MTT assay in presence of Escherichia coli NTR and NADPH relative to control; format: functional; settings: DLD-1, 72 h, read-out: Activity
Summary of the method: (§1)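 DLD-1 human colon adenocarcinoma cells seeded at 3 × […] cells/well overnight in complete RPMI 1640. Treated with compound from DMSO stock (1% DMSO final), with or without E. coli nitroreductase (6 mg/2 mL DPBS stock) and NADPH (0.5 mM stock in DPBS). Incubated 72 h at 37 °C. MTT added for 4 h, formazan dissolved in DMSO, absorbance read at 570 nm for viability.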

DLD-1 [3] = assay: Antiproliferative activity against human DLD1 cells assessed as cell viability at 75 uM after 72 hrs by MTT assay in absence of Escherichia coli NTR and presence of NADPH; format: functional; settings: DLD-1, 72 h, read-out: Activity; summary of the method: as §1
[4] = Stability of the compound in phosphate buffer at pH 7.0 assessed as nitric oxide release at 50 uM after 1 hr by chemiluminescence assay in absence of Escherichia coli NTR and presence of NADPH; format: physicochemical; settings: pH 7, 1 h
Summary of the method: (§2)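 Compound at 50 µM was incubated at 37 °C in pH 7.0 phosphate buffer with NADPH, with or without E. coli nitroreductase. After 1 h, an aliquot was injected into a chemiluminescence NO analyser (argon carrier) whose reservoir held NaI/acetic acid, so nitrite was also counted as NO. The signal was calibrated against NaNO2 standards. Values are averages of two independent runs.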

[5] = Prodrug conversion in phosphate buffer at pH 7.0 assessed as Escherichia coli NTR-mediated decomposition measuring nitric oxide release at 50 uM after 1 hr by chemiluminescence assay in presence of NADPH; format: physicochemical; settings: pH 7, 1 h; summary of the method: as §2
[6] = Prodrug conversion in phosphate buffer at pH 7.0 assessed as Escherichia coli NTR-mediated decomposition measuring compound remaining at 50 uM after 1 hr by HPLC analysis in presence of NADPH; format: physicochemical; settings: pH 7, 1 h
Summary of the method: (§3)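 Compound at 50 µM (from a 10 mM DMSO stock) was stirred at 37 °C in pH 7.0 phosphate buffer with NADPH, with or without E. coli nitroreductase; the blank had no enzyme. After 1 h, an aliquot was analysed by reverse-phase C-18 HPLC (70% MeCN:H2O, 1 mL/min) for compound remaining. Values are averages of two independent runs.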

[7] = Stability of the compound in phosphate buffer at pH 7.0 assessed as compound remaining at 50 uM after 1 hr by HPLC analysis in absence of Escherichia coli NTR and presence of NADPH; format: physicochemical; settings: pH 7, 1 h; summary of the method: as §3
DLD-1 [8] = assay: Antiproliferative activity against human DLD1 cells assessed as cell viability at 100 uM after 72 hrs by MTT assay in presence of Escherichia coli NTR and NADPH (reference value: 107.4%); format: functional; settings: DLD-1, 72 h, read-out: Activity; summary of the method: as §1
DLD-1 [9] = assay: Antiproliferative activity against human DLD1 cells assessed as cell viability at 50 uM after 72 hrs by MTT assay in presence of Escherichia coli NTR and NADPH (reference value: 107.4%); format: functional; settings: DLD-1, 72 h, read-out: Activity; summary of the method: as §1
DLD-1 [10] = assay: Antiproliferative activity against human DLD1 cells assessed as cell viability at 100 uM after 72 hrs by MTT assay in absence of Escherichia coli NTR and NADPH (reference value: 107.4%); format: functional; settings: DLD-1, 72 h, read-out: Activity; summary of the method: as §1
DLD-1 [11] = assay: Antiproliferative activity against human DLD1 cells assessed as cell viability at 50 uM after 72 hrs by MTT assay in absence of Escherichia coli NTR and NADPH (reference value: 107.4%); format: functional; settings: DLD-1, 72 h, read-out: Activity; summary of the method: as §1
DLD-1 [12] = assay: Antiproliferative activity against human DLD1 cells assessed as cell viability at 25 uM after 72 hrs by MTT assay in absence of Escherichia coli NTR and NADPH (reference value: 107.4%); format: functional; settings: DLD-1, 72 h, read-out: Activity; summary of the method: as §1
DLD-1 [13] = assay: Cytotoxicity against human DLD1 cells assessed as cell viability at 25 uM after 72 hrs by MTT assay in presence of Escherichia coli NTR and NADPH (reference value: 107.4%); format: functional; settings: DLD-1, 72 h, read-out: Activity; summary of the method: as §1
HeLa [14] = assay: Cytotoxicity against human HeLa cells assessed as cell viability at 25 uM after 72 hrs by MTT assay in presence of Escherichia coli NTR and NADPH (reference value: 67.2%); format: functional; settings: read-out: Activity
HeLa [15] = assay: Cytotoxicity against human HeLa cells assessed as cell viability at 10 uM after 72 hrs by MTT assay in presence of Escherichia coli NTR and NADPH (reference value: 67.2%); format: functional; settings: read-out: Activity
HeLa [16] = assay: Cytotoxicity against human HeLa cells assessed as cell viability at 1 uM after 72 hrs by MTT assay in presence of Escherichia coli NTR and NADPH (reference value: 67.2%); format: functional; settings: read-out: Activity
HeLa [17] = assay: Cytotoxicity against human HeLa cells assessed as cell viability at 25 uM after 72 hrs by MTT assay in absence of Escherichia coli NTR and NADPH (reference value: 88.2%); format: functional; settings: read-out: Activity
HeLa [18] = assay: Cytotoxicity against human HeLa cells assessed as cell viability at 1 uM after 72 hrs by MTT assay in absence of Escherichia coli NTR and NADPH (reference value: 88.2%); format: functional; settings: read-out: Activity
HeLa [19] = assay: Cytotoxicity against human HeLa cells assessed as cell viability at 10 uM after 72 hrs by MTT assay in absence of Escherichia coli NTR and NADPH (reference value: 88.2%); format: functional; settings: read-out: Activity
DLD-1 [20] = assay: Antiproliferative activity against human DLD1 cells assessed as cell viability at 10 uM after 72 hrs by MTT assay in presence of Escherichia coli NTR and NADPH (reference value: 86.3%); format: functional; settings: DLD-1, 72 h, read-out: Activity; summary of the method: as §1
DLD-1 [21] = assay: Antiproliferative activity against human DLD1 cells assessed as cell viability at 1 uM after 72 hrs by MTT assay in presence of Escherichia coli NTR and NADPH (reference value: 86.3%); format: functional; settings: DLD-1, 72 h, read-out: Activity; summary of the method: as §1
DLD-1 [22] = assay: Antiproliferative activity against human DLD1 cells assessed as cell viability at 25 uM after 72 hrs by MTT assay in absence of Escherichia coli NTR and presence of NADPH (reference value: 74.8%); format: functional; settings: DLD-1, 72 h, read-out: Activity; summary of the method: as §1
DLD-1 [23] = assay: Antiproliferative activity against human DLD1 cells assessed as cell viability at 10 uM after 72 hrs by MTT assay in absence of Escherichia coli NTR and presence of NADPH (reference value: 74.8%); format: functional; settings: DLD-1, 72 h, read-out: Activity; summary of the method: as §1
DLD-1 [24] = assay: Antiproliferative activity against human DLD1 cells assessed as cell viability at 1 uM after 72 hrs by MTT assay in absence of Escherichia coli NTR and presence of NADPH (reference value: 74.8%); format: functional; settings: DLD-1, 72 h, read-out: Activity; summary of the method: as §1
[25] = Prodrug conversion in phosphate buffer at pH 6.5 assessed as Escherichia coli NTR-mediated decomposition measuring nitric oxide release at 50 uM after 5 mins; format: physicochemical; settings: pH 6.5, 5 min
Summary of the method: (§4)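 Compound at 50 µM was reacted with E. coli nitroreductase and NADPH in phosphate buffer at pH 6.5 or at pH 7.4 (PBS), stirred at 37 °C. Aliquots were injected at set time points into a chemiluminescence NO analyser with an NaI/acetic acid reservoir, which also converts nitrite to NO. The signal was calibrated with NaNO2 standards.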

[26] = Prodrug conversion in phosphate buffer at pH 7.4 assessed as Escherichia coli NTR-mediated decomposition measuring nitric oxide release at 50 uM after 5 mins; format: physicochemical; settings: pH 7.4, 5 min; summary of the method: as §4
HeLa [27] = assay: Cytotoxicity against human HeLa cells assessed as cell viability after 72 hrs by MTT assay in presence of Escherichia coli NTR and NADPH; format: functional, cell-based
DLD-1 [28] = assay: Antiproliferative activity against human DLD1 cells assessed as cell viability at 25 uM after 72 hrs by MTT assay in presence of Escherichia coli NTR and NADPH (reference value: 86.3%); format: functional; settings: DLD-1, 72 h, read-out: Activity; summary of the method: as §1

Row | SMILES | t1/2 [1] [s] | viability at 75 µM (DLD-1 [2]) [%] | viability at 75 µM (DLD-1 [3]) [%] | Stability [4] | Drug metabolism [5] [µM] | Stability [6] [%] | Stability [7] | other results
1 | [Na+].[O-]/N=[N+](\[O-])N1CCCC1 | 2 | – | – | – | – | – | – | –
2 | CN(C)/[N+]([O-])=N/OCc1ccc([N+](=O)[O-])cc1 | – | 32.2 | 74.7 | Stable | 13.6 | 60 | Stable | –
3 | O=C(OCc1ccc([N+](=O)[O-])cc1)c1ccccc1 | – | – | – | Stable | 1.1 | 68 | Stable | viability at 100 µM (DLD-1 [8]): 50.5%; viability at 50 µM (DLD-1 [9]): 85.5%; viability at 100 µM (DLD-1 [10]): 84.5%; viability at 50 µM (DLD-1 [11]): 89.2%; viability at 25 µM (DLD-1 [12]): 98.3%; viability at 25 µM (DLD-1 [13]): 93.4%
4 | CCN(CC)/[N+]([O-])=N/OCc1ccc([N+](=O)[O-])cc1 | – | 27.5 | 79.2 | Stable | 6.8 | 60 | Stable | –
5 | CCN(CC)/[N+]([O-])=N/[O-].[Na+] | 120 | – | – | – | – | – | – | –
6 | CN(C)/[N+]([O-])=N/[O-].[Na+] | 24 | – | – | – | – | – | – | –
7 | O=[N+]([O-])c1ccc(CO/N=[N+](\[O-])N2CCCC2)cc1 | – | 48.5 | 68.6 | Stable | 18.3 | 28 | Stable | –
8 | CC1CCCCN1/[N+]([O-])=N/OCc1ccc([N+](=O)[O-])cc1 (configuration not stated) | – | 10.2 | 53 | Stable | 19.7 | 31 | Stable | viability at 25 µM (HeLa [14]): 6.9%; viability at 10 µM (HeLa [15]): 31.1%; viability at 1 µM (HeLa [16]): 56.6%; viability at 25 µM (HeLa [17]): 24.6%; viability at 1 µM (HeLa [18]): 76.9%; viability at 10 µM (HeLa [19]): 65.3%; viability at 10 µM (DLD-1 [20]): 30.8%; viability at 1 µM (DLD-1 [21]): 38.6%; viability at 25 µM (DLD-1 [22]): 63.7%; viability at 10 µM (DLD-1 [23]): 69.1%; viability at 1 µM (DLD-1 [24]): 82.1%; Drug metabolism [25]: 6 µM; Drug metabolism [26]: 17 µM; Activity (HeLa [27]): Dose-dependent effect; viability at 25 µM (DLD-1 [28]): 12.5%
